Results published in ChEMBL document CHEMBL1152518, “1,2,3-Selenadiazole thioacetanilides: synthesis and anti-HIV activity evaluation” (Bioorg Med Chem, 2009).

Columns and labels:
[1] = tested on: Human immunodeficiency virus 1; assay: Antiviral activity against HIV1 3B infected in human MT4 cells assessed as inhibition of virus-induced cytopathic effect after 5 days by MTT assay; assay type: functional, organism-based; conditions: Human immunodeficiency virus 1, 3B, MT4, 120 h
Procedure, shortened: (§1)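 MT-4 cells, resuspended at 6 × 10⁵ cells/ml, infected with HIV-1 IIIB or HIV-2 ROD at 100–300 CCID₅₀. Test compound stocks were made at 10× final concentration. Read after 5 days as MTT reduction to formazan, absorbance at 540 and 690 nm. Median OD of three wells. EC₅₀ is the concentration giving 50% protection against virus-induced cytopathic effect.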

[2] = Cytotoxicity against mock-infected human MT4 cells after 5 days by MTT assay; assay type: cell-based
Procedure, shortened: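 Mock-infected MT-4 cells at 6 × 10⁵ cells/ml, with culture medium in place of virus, exposed to compound (stocks at 10× final concentration) for 5 days. Viability read by MTT, absorbance at 540 and 690 nm, median OD of three wells. CC₅₀ is the concentration reducing OD540 of the mock-infected control by 50%.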

[3] = tested on: Human immunodeficiency virus 2; assay: Antiviral activity against HIV2 ROD infected in human MT4 cells assessed as inhibition of virus-induced cytopathic effect after 5 days by MTT assay; assay type: functional, organism-based; conditions: Human immunodeficiency virus 2, ISOLATE ROD, MT4, 120 h; procedure, shortened: as §1
[4] = Selectivity index, ratio of CC50 for mock-infected human MT4 cells to EC50 for HIV1 3B infected in human MT4 cells; assay type: toxicity, cell-based; conditions: mock-infected (CC50) and HIV-1 3B infected (EC50)
Procedure, shortened: (§2)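 Selectivity index is CC₅₀/EC₅₀. Both values come from MTT assays run over 5 days in MT-4 cells, mock-infected or infected with HIV-1 IIIB or HIV-2 ROD at 100–300 CCID₅₀. Median OD of three wells.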

[5] = Selectivity index, ratio of CC50 for mock-infected human MT4 cells to EC50 for HIV2 ROD infected in human MT4 cells; assay type: toxicity, cell-based; conditions: read-out: Ratio CC50/EC50; procedure, shortened: as §2
[6] = biological target: Human immunodeficiency virus type 1 reverse transcriptase (Human immunodeficiency virus 1, UniProt Q72547, K103N/Y181C); assay: Inhibition of HIV1 reverse transcriptase K103N/Y181C mutant
[7] = biological target: Human immunodeficiency virus type 1 reverse transcriptase (Human immunodeficiency virus 1, UniProt Q72547); assay: Inhibition of wild type HIV1 reverse transcriptase

Cc1cccc(C)c1NC(=O)CSc1[se]nnc1-c1ccc(Cl)c(Cl)c1
EC50 [1]: > 7 µM
CC50 at 120 h [2]: 7 µM
EC50 [3]: > 7 µM
selectivity ratio [4]: < 1
selectivity ratio [5]: < 1

Cc1ccc2sc(NC(=O)CSc3[se]nnc3-c3ccc(Cl)c(Cl)c3)nc2c1
EC50 [1]: > 10.2 µM
CC50 at 120 h [2]: 10.2 µM
EC50 [3]: > 10.2 µM
selectivity ratio [4]: < 1
selectivity ratio [5]: < 1

O=C(CSc1[se]nnc1-c1ccc(Cl)c(Cl)c1)Nc1ccccc1Br
EC50 [1]: > 23.6 µM
CC50 at 120 h [2]: 23.6 µM
EC50 [3]: > 23.6 µM
selectivity ratio [4]: < 1
selectivity ratio [5]: < 1

Cc1ccc(NC(=O)CSc2nnc(C)n2-c2ccccc2)c(Br)c1
EC50 [6]: 1.3 µM
EC50 [7]: 0.1 µM

CC(=O)c1ccc(NC(=O)CSc2[se]nnc2-c2ccc(Cl)c(Cl)c2)c(Br)c1
EC50 [1]: 2.45 µM
CC50 at 120 h [2]: 18.9 µM
EC50 [3]: > 18.9 µM
selectivity ratio [4]: 8
selectivity ratio [5]: < 1

Cc1ccccc1NC(=O)CSc1[se]nnc1-c1ccc(Cl)c(Cl)c1
EC50 [1]: 5.56 µM
CC50 at 120 h [2]: 22.3 µM
EC50 [3]: > 22.3 µM
selectivity ratio [4]: 4
selectivity ratio [5]: < 1

O=C(CSc1[se]nnc1-c1ccc(Cl)c(Cl)c1)Nc1cccnc1Cl
EC50 [1]: > 24.8 µM
CC50 at 120 h [2]: 24.8 µM
EC50 [3]: > 24.8 µM
selectivity ratio [4]: < 1
selectivity ratio [5]: < 1

O=C(CSc1[se]nnc1-c1ccc(Cl)c(Cl)c1)Nc1ccc(Cl)cc1
EC50 [1]: 5.59 µM
CC50 at 120 h [2]: 16.8 µM
EC50 [3]: > 16.8 µM
selectivity ratio [4]: 3
selectivity ratio [5]: < 1

O=C(CSc1[se]nnc1-c1ccc(Cl)c(Cl)c1)Nc1ccccc1[N+](=O)[O-]
EC50 [1]: ≥ 6.84 µM
CC50 at 120 h [2]: 26.6 µM
EC50 [3]: > 26.6 µM
selectivity ratio [5]: < 1

O=C(CSc1[se]nnc1-c1ccc(Cl)c(Cl)c1)Nc1ccccc1
EC50 [1]: ≥ 6.07 µM
CC50 at 120 h [2]: 19 µM
EC50 [3]: > 19 µM
selectivity ratio [4]: 63
selectivity ratio [5]: < 1

Cc1cc(C)c(-n2nnnc2SCC(=O)Nc2ccccc2Cl)c(C)c1
IC50 [7]: 0.005 µM

O=C(CSc1[se]nnc1-c1ccc(Cl)c(Cl)c1)Nc1nccs1
EC50 [1]: > 8.68 µM
CC50 at 120 h [2]: 8.68 µM
EC50 [3]: > 8.68 µM
selectivity ratio [4]: < 1
selectivity ratio [5]: < 1

O=C(CSc1[se]nnc1-c1ccc(Cl)c(Cl)c1)Nc1ccccc1F
EC50 [1]: > 26.9 µM
CC50 at 120 h [2]: 26.9 µM
EC50 [3]: > 26.9 µM
selectivity ratio [4]: < 1
selectivity ratio [5]: < 1

O=C(CSc1[se]nnc1-c1ccc(Cl)c(Cl)c1)Nc1ccccc1Cl
EC50 [1]: > 23.4 µM
CC50 at 120 h [2]: 23.4 µM
EC50 [3]: > 23.4 µM
selectivity ratio [4]: < 1
selectivity ratio [5]: < 1

Cc1ccc(NC(=O)CSc2[se]nnc2-c2ccc(Cl)c(Cl)c2)cc1
EC50 [1]: 6.65 µM
CC50 at 120 h [2]: 13.3 µM
EC50 [3]: > 13.3 µM
selectivity ratio [4]: 2
selectivity ratio [5]: < 1

Cc1cccc(NC(=O)CSc2[se]nnc2-c2ccc(Cl)c(Cl)c2)c1C
EC50 [1]: > 12.8 µM
CC50 at 120 h [2]: 12.8 µM
EC50 [3]: > 12.8 µM
selectivity ratio [4]: < 1
selectivity ratio [5]: < 1

COC(=O)c1ccsc1NC(=O)CSc1[se]nnc1-c1ccc(Cl)c(Cl)c1
EC50 [1]: > 22 µM
CC50 at 120 h [2]: 22 µM
EC50 [3]: > 22 µM
selectivity ratio [4]: < 1
selectivity ratio [5]: < 1

Cc1ccc(NC(=O)CSc2[se]nnc2-c2ccc(Cl)c(Cl)c2)c([N+](=O)[O-])c1
EC50 [1]: 5.42 µM
CC50 at 120 h [2]: 26.3 µM
EC50 [3]: > 26.3 µM
selectivity ratio [4]: 5
selectivity ratio [5]: < 1

Cc1ccc(NC(=O)CSc2[se]nnc2-c2ccc(Cl)c(Cl)c2)c(Br)c1
EC50 [1]: ≥ 8.71 µM
CC50 at 120 h [2]: 22.9 µM
EC50 [3]: > 22.9 µM
selectivity ratio [5]: < 1

O=C(CSc1[se]nnc1-c1ccc(Cl)c(Cl)c1)Nc1ccccn1
EC50 [1]: > 31.4 µM
CC50 at 120 h [2]: 31.4 µM
EC50 [3]: > 31.4 µM
selectivity ratio [4]: < 1
selectivity ratio [5]: < 1

Cc1ccc(-n2c(C)nnc2SCC(=O)Nc2ccccc2)cc1
EC50 [7]: 2.05 µM
